Source: PMC3974318 (Memórias do Instituto Oswaldo Cruz, 2013)
Entries after “also recorded” stand apart in the source; their conditions may differ.

Assays:
[1] = tested on: axenic amastigote forms of L. amazonensis; experiment: Mitochondrial membrane potential by rhodamine 123, flow cytometry; type: cell-based, Leishmania amazonensis; settings: 3 h, 32 °C, untreated cells 93.7%
[2] = tested on: axenic amastigotes of Leishmania amazonensis; experiment: Cell viability by propidium iodide staining, flow cytometry; type: cell-based
[3] = tested on: intracellular trypanosomes; settings: ref Izumi et al. 2012; cited from earlier work
[4] = tested on: promastigote forms of Leishmania amazonensis; experiment: Ultrastructural analysis by SEM and TEM; type: cell-based; settings: 2.5 µg/mL, 72 h
Erythrocytes = experiment: Cytotoxic activity: haemolysis of erythrocytes; type: cell-based, Human; settings: for toxicity to mammalian erythrocytes (lysis), in words: 3 h, 37 °C
Method in brief: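 Blood from healthy human donors was defibrinated and washed in glycosylated saline. A 3% erythrocyte suspension in glycosylated saline was incubated with a range of test compound concentrations for 3 h at 37 °C. Supernatant absorbance at 550 nm was compared with 1% Triton X-100-treated wells to give percent haemolysis.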

T. cruzi epimastigotes = settings: extracellular replicative form; ref Izumi et al. (2012); cited from earlier work
[5] = 100 µg/mL, 3 h, 32 °C, negative control 11.4%

| SMILES | Rh123 upper right gated population percentage ([1]; 100 µg/mL) [%] | PI-positive events, upper left quadrant gated percentage [2, 5] [%] | toxicity to mammalian erythrocytes (lysis), in words (Erythrocytes) | further results |
| --- | --- | --- | --- | --- |
| C=C1CC[C@@H]2[C@](C)(CCC[C@]2(C)C(=O)O)[C@H]1CC/C(C)=C/C(=O)O [Agathic acid, labd-8(20)-13-dien-15,19-dioic acid] | 27.5 | 63.4 | – | – |
| C[C@@H]1[C@H](O)[C@@H](C)/C=C/C=C/C=C/C=C/C=C/C=C/C=C/[C@H](O[C@@H]2O[C@H](C)[C@@H](O)[C@H](N)[C@@H]2O)C[C@@H]2O[C@](O)(C[C@@H](O)C[C@@H](O)[C@H](O)CC[C@@H](O)C[C@@H](O)CC(=O)O[C@H]1C)C[C@H](O)[C@H]2C(=O)O [Amphotericin B, reference compound] | – | – | – | PI-positive events, upper left quadrant gated percentage ([2]; positive control, concentration not given): 75.9% |
| N#CC(C#N)=NNc1cccc(Cl)c1 [CCCP, carbonyl cyanide m-chlorophenylhydrazone, reference compound] | – | – | – | Rh123 upper right gated population percentage ([1]; 200 µM): 53.1% |
| C=C1CC[C@H]2C(C)(C)[C@@H](O)CC[C@]2(C)[C@H]1CC/C(C)=C/C(=O)O [Hydroxycopalic acid, 3β-hydroxylabda-8(20),13-dien-15-oic acid] | – | – | more toxic | inhibition of 50% against intracellular trypanosomes [3]: 0.6 µg/mL; ultrastructural changes (TEM) [4]: swollen mitochondria with the appearance of concentric membrane structures inside the organelle; ultrastructural changes in epimastigotes (T. cruzi epimastigotes): organelle disorganisation and membranous vacuole formation |
| C=C1C[C@@]23CC[C@H]4[C@@](C)(CCC[C@@]4(C)C(=O)O)[C@@H]2CC[C@@H]1C3 [Kaurenoic acid, kaur-16-ene-18-oic acid] | 24.4 | 60.8 | more toxic | selectivity index (SI) (Erythrocytes; figures fit CC50/IC50 promastigote): 5 |
| C=C1CC[C@@H]2C(C)(C)CCC[C@@]2(C)[C@@H]1CC/C(C)=C/C(=O)OC [Methyl copalate, methyl labd-8(20),13-dien-15-oate] | – | – | – | inhibition of 50% against intracellular trypanosomes [3]: 0.8 µg/mL |
| C=C1CC[C@@H]2[C@](C)(CCC[C@@]2(C)C(=O)O)[C@H]1CC[C@H](C)CC(=O)O [Pinifolic acid, labd-8(20)-ene-15,18-dioic acid] | 32.4 | 68.4 | did not cause lysis except at the maximum concentration tested | toxicity to mammalian erythrocytes (lysis), in words (Erythrocytes; listed as pinifolic acid): no toxicity was observed, except at the maximum concentration tested |
| C=C1CC[C@@H]2[C@](C)(CCC[C@@]2(C)C(=O)O)[C@H]1CCc1ccoc1 [Polyaltic acid, 15,16-epoxylabda-8(20),13(16),14-trien-19-oic acid] | – | – | did not cause lysis except at the maximum concentration tested; also recorded: no toxicity was observed, except at the maximum concentration tested | – |
